Our source for the Activity values is ChEMBL document CHEMBL2062384, “Alkyne derivatives of isocoumarins as clickable activity-based probes for serine proteases” (Bioorg Med Chem, 2012).

Activity calls are given as the source filed them. No cut-off for these calls is given here.

The target of assay [1] is Trypsin (Homo sapiens) (UniProt P07477+P07478+P35030). As to the kind of experiment: Binding affinity to trypsin assessed as protein labeling at 2 uM after 15 mins by fluorescent scanning method. It counts as protein assay. The essentials:
(§1)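 100 ng purified protease per lane; cathepsin G in 50 mM HEPES pH 7.4 with 100 mM NaCl, others in 50 mM phosphate pH 7.4. Optional 30 min pre-block (chymotrypsin 100 µM Ala-Ala-Phe-phosphonate, cathepsin G 1 mM PMSF, urokinase 100 µM DFP, elastase/trypsin 1 mM dichloroisocoumarin). Probe 2 µM, 15 min at room temperature. Then 30 min room-temperature click (25 µM TAMRA-PEG-N3, 50 µM THPTA, 1 mM CuSO4, 500 µM ascorbate), SDS-PAGE, scan ex 532/em 580 nm.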

The species named for assay [2] is Bos taurus. As to the kind of experiment: Binding affinity to bovine chymotrypsin assessed as protein labeling at 2 uM measured after 15 mins pretreated with 100 uM Ala-Ala-Phe-diphenyl phosphonate for 30 mins before compound addition by fluorescent scanning method. The essentials: as §1
Assay [3] deals with Urokinase-type plasminogen activator (Homo sapiens) (UniProt P00749). Put plainly: Binding affinity to urokinase-type plasminogen activator assessed as protein labeling at 2 uM after 15 mins by fluorescent scanning method. The essentials:
as §1

The species entered for assay [4] is Bos taurus. As to the kind of experiment: Binding affinity to bovine chymotrypsin assessed as protein labeling at 2 uM measured after 15 mins by fluorescent scanning method. The method, boiled down: as §1
The target of assay [5] is Urokinase-type plasminogen activator (Homo sapiens) (UniProt P00749). As to the kind of experiment: Binding affinity to urokinase-type plasminogen activator assessed as protein labeling at 2 uM after 15 mins pretreated with 100 uM DFP for 30 mins before compound addition in presence of mouse EL4 lymphoma cell lysate for protease spiking by fluorescent scanning method relative to total protein content. It counts as cell-free. The essentials: (§2)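 Protease spiked into EL4 mouse lymphoma lysate (RIPA, 30 min on ice, cleared by centrifugation; 1 mg/mL protein in 50 mM phosphate pH 7.4), optionally pre-blocked (urokinase 100 µM DFP). Labeled with 2 µM probe 15 min on ice. Click on ice 30 min with TAMRA-PEG-N3, THPTA, CuSO4, ascorbate; 12% or 15% SDS-PAGE, fluorescence scan ex 532/em 580 nm.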

The species entered for assay [6] is Sus scrofa. As to the kind of experiment: Binding affinity to porcine pancreatic elastase assessed as protein labeling at 2 uM after 15 mins by fluorescent scanning method. The method, boiled down:
as §1

Assay [7] is filed under the species Sus scrofa. Put plainly: Binding affinity to porcine pancreatic elastase assessed as protein labeling at 2 uM after 15 mins pretreated with 1 mM 3,4-dichloroisocoumarin for 30 mins before compound addition by fluorescent scanning method. The method, boiled down: as §1
Assay [8] deals with Urokinase-type plasminogen activator (Homo sapiens) (UniProt P00749). Put plainly: Binding affinity to urokinase-type plasminogen activator assessed as protein labeling at 2 uM after 15 mins in presence of mouse EL4 lymphoma cell lysate for protease spiking by fluorescent scanning method relative to total protein content. Type of assay: cell-free. The method, boiled down:
as §2

For assay [9] the target is unchanged. As to the kind of experiment: Binding affinity to urokinase-type plasminogen activator assessed as protein labeling at 2 uM after 15 mins pretreated with 100 uM DFP for 30 mins before compound addition by fluorescent scanning method. The method, boiled down: as §1
Assay [10] concerns the target T1, Cathepsin G (Homo sapiens) (UniProt P08311).
T1 sequence (whole entry): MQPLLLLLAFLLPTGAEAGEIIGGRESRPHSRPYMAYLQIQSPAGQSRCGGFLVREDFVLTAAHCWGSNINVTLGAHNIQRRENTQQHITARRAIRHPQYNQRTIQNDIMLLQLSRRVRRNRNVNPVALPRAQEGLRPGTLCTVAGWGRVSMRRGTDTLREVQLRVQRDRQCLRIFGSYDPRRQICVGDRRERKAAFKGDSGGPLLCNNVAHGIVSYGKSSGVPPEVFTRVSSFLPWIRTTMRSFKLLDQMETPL
As to the kind of experiment: Binding affinity to human cathepsin G assessed as protein labeling at 2 uM after 15 mins by fluorescent scanning method. The method, boiled down:
as §1

The species named for assay [11] is Rattus norvegicus. Put plainly: Binding affinity to 25 kDa Chymotrypsin in rat liver proteome assessed as protein labeling at 1 uM after 30 mins by fluorescent scanning method. The essentials:
(§3)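 Rat liver homogenate (70 µm strainer, 0.5% NP-40 substitute in PBS, 1 h on ice, 15,000 rpm spin), diluted to 1 mg/mL protein in 50 mM phosphate, pH 7.4; pretreated 30 min on ice with DMSO, TPCK (100 µM) or PMSF (1 mM), then IC probe. Cu(I) click with TAMRA-PEG-N3/THPTA/CuSO4/ascorbate, SDS-PAGE, fluorescence scan (ex 532/em 580 nm).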

The species named for assay [12] is Rattus norvegicus. As to the kind of experiment: Binding affinity to 25 kDa Chymotrypsin in rat liver proteome assessed as protein labeling at 1 uM after 30 mins pre-treated with 100 uM TPCK for 30 mins before compound addition by fluorescent scanning method. The method, boiled down: as §3
The species entered for assay [13] is Rattus norvegicus. Put plainly: Binding affinity to 26 kDa Chymotrypsin in rat liver proteome assessed as protein labeling at 1 uM after 30 mins pre-treated with 100 uM TPCK for 30 mins before compound addition by fluorescent scanning method. The method, boiled down:
as §3

The species named for assay [14] is Rattus norvegicus. As to the kind of experiment: Binding affinity to 26 kDa Chymotrypsin in rat liver proteome assessed as protein labeling at 1 uM after 30 mins by fluorescent scanning method. The method, boiled down: as §3
The test system of assay [15] is lymphoma. Put plainly: Binding affinity to porcine pancreatic elastase assessed as protein labeling at 2 uM after 15 mins in presence of mouse EL4 lymphoma cell lysate for protease spiking by fluorescent scanning method relative to total protein content. It counts as cell-free. Particulars: Sus scrofa. The essentials: as §2
For assay [16], the target named is T1, Cathepsin G (Homo sapiens). Put plainly: Binding affinity to human cathepsin G assessed as protein labeling at 2 uM after 15 mins in presence of mouse EL4 lymphoma cell lysate for protease spiking by fluorescent scanning method relative to total protein content. It counts as cell-free. The method, boiled down:
as §2

For assay [17], the species on record is Rattus norvegicus. Put plainly: Binding affinity to 50 kDa Serine protease band in rat liver proteome assessed as protein labeling at 1 uM after 30 mins pre-treated with 100 uM TPCK for 30 mins before compound addition by fluorescent scanning method. Particulars: 0.5 uM, in the assay text read “at 0.5 uM” for “at 1 uM”. The essentials: as §3
For assay [18], the species on record is Rattus norvegicus. As to the kind of experiment: Binding affinity to 50 kDa Serine protease band in rat liver proteome assessed as protein labeling at 1 uM after 30 mins pre-treated with serin eprotease inhibitor PMSF for 30 mins before compound addition by fluorescent scanning method. Particulars: 0.5 uM, in the assay text read “at 0.5 uM” for “at 1 uM”. The method, boiled down: as §3

Assay [19] is filed under the species Rattus norvegicus. As to the kind of experiment: Binding affinity to 50 kDa Serine protease band in rat liver proteome assessed as protein labeling at 1 uM after 30 mins by fluorescent scanning method. Particulars: 0.5 uM, in the assay text read “at 0.5 uM” for “at 1 uM”. The method, boiled down:
as §3

Take `C#CCCOc1oc(=O)c2cc(NC(=O)CN)ccc2c1Cl`: the result in assay [1], in [3] and in assay [4] was Active. Besides, in assay [2], the outcome was inactive.

For `C#CCCOc1oc(=O)c2cc(NC(=O)CNC(=N)N)ccc2c1Cl`, the outcome in assay [1], in assay [5], in assay [6], in assay [3] and in assay [4] was Active. For the same compound, the outcome in assay [2] and in assay [7] was inactive. For the same compound, the Activity in assay [8] came out at 0.03%.

Take `C#CCCC(=O)Nc1ccc2c(Cl)c(OCCSC(=N)N)oc(=O)c2c1`: the outcome in assay [1], in assay [3] and in [4] was Active. Further, the outcome in [2] was inactive.

As to `C#CCCOc1oc(=O)c2cc([N+](=O)[O-])ccc2c1Cl`, the result in [1], in [6], in assay [7], in assay [3] and in [4] was Active. The outcome in assay [9] and in assay [2] was inactive.

In the case of `C#CCCOc1oc(=O)c2cc(NC(=O)c3ccccc3)ccc2c1Cl`, the outcome in assay [10], in assay [11] and in assay [4] was Active. Further, the outcome in assay [2] and in assay [12] was inactive.

Consider `C#CCCC(=O)Nc1ccc2c(Cl)c(OCCBr)oc(=O)c2c1`, for which the result in [10], in assay [6] and in [4] was Active. Further, the result in assay [2] and in assay [7] was inactive.

Take `C#CCCOc1oc(=O)c2ccccc2c1Cl`: the outcome in [1], in [10], in assay [14], in [6], in assay [3] and in [4] was Active. Further, the result in [9], in assay [13] and in [2] was inactive.

Regarding `C#CCCC(=O)Nc1ccc2c(Cl)c(OC)oc(=O)c2c1`, the Activity in assay [15] amounted to 0.007%. The outcome in assay [10], in [6] and in [4] was Active. The outcome in assay [2] and in assay [7] was inactive.

Take `C#CCCOc1oc(=O)c2cc(N)ccc2c1Cl`: the Activity in assay [16] stood at 0.03%. The outcome in assay [1], in [10], in [17], in [6], in assay [7] and in assay [3] was Active. The result in assay [19] and in assay [4] was Active. In addition, the result in [9], in [2] and in assay [18] was inactive.

For the compound `C#CCCC(=O)Nc1ccc2c(Cl)c(OCCc3ccccc3)oc(=O)c2c1`, in assay [2], the outcome was inactive. Also, the outcome in [4] was Active.
